Data taken from ChEMBL document CHEMBL1139845, “Synthesis and biological evaluation of novel 1-deoxy-1-[6-[((hetero)arylcarbonyl)hydrazino]- 9H-purin-9-yl]-N-ethyl-beta-D-ribofuranuronamide derivatives as useful templates for the development of A2B adenosine receptor agonists” (J Med Chem, 2007).

Key:
Adenosine receptor A3 = molecular target: T1, Adenosine receptor A3 (Homo sapiens, UniProt P0DMS8); test: (§1) Displacement of [125I]AB-MECA from human adenosine A3 receptor expressed in CHO cells; format: cell-based
T1 sequence (P0DMS8 whole entry): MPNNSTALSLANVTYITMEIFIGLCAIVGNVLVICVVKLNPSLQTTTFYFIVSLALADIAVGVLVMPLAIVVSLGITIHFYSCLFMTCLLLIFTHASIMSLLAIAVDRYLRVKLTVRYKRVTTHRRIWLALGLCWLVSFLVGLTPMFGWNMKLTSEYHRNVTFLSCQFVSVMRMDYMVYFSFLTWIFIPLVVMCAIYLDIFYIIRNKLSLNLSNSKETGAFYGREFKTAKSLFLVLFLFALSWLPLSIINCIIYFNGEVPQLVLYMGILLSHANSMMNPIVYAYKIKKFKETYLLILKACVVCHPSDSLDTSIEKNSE
Summary of the method: (§2)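 Membranes from CHO cells expressing hA3, 50 µg protein/assay, pretreated with adenosine deaminase. Incubated with [¹²⁵I]AB-MECA in 50 mM Tris-HCl, 10 mM MgCl₂, 1 mM EDTA, pH 7.4, at 6–8 concentrations of test compound, 60 min at 37 °C. Nonspecific binding defined with 1 µM AB-MECA. GF/B filtration. Ki obtained by Cheng–Prusoff. Mean ± SEM of 3–4 experiments in duplicate.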

[1] = molecular target: T2, Adenosine receptor A3 (Homo sapiens) (UniProt P0DMS8); test: as §1; format: cell-based; summary of the method: as §2
T2 sequence (whole entry): T1 sequence (P0DMS8 whole entry)

[2] = molecular target: T3, Adenosine receptor A2b (Homo sapiens) (UniProt P29275); test: (§3) Activity at human adenosine A2B receptor expressed in CHO cells assessed as stimulation of cAMP levels; format: functional, cell-based; parameters: concentration or dose not given beside the values
T3 sequence (whole entry): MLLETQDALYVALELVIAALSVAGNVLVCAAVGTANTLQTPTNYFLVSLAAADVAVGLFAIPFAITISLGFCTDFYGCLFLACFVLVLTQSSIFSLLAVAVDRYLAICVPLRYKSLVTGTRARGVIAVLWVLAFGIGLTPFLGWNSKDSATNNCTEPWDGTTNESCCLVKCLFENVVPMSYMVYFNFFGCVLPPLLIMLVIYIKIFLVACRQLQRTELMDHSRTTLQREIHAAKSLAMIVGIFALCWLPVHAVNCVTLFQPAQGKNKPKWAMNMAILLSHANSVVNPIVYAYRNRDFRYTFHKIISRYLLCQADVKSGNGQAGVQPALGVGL
Summary of the method: (§4)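 Whole CHO cells transfected with human A2B (1 × 10⁶ cells/assay), preincubated 10 min at 37 °C with adenosine deaminase 2 IU/mL and Ro 20-1724 as PDE inhibitor. Ligands (1 nM to 10 µM) were then added for 5 min. Stopped with cold 6% TCA and ether-extracted. cAMP measured by competition binding to bovine adrenal binding protein with [³H]cAMP. Mean ± SEM of 3–4 experiments in duplicate.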

Adenosine receptor A2b = molecular target: T4, Adenosine receptor A2b (Homo sapiens, UniProt P29275); test: as §3; format: functional, cell-based; summary of the method: as §4
T4 sequence (P29275 whole entry): T3 sequence (whole entry)

Adenosine receptor A1 = molecular target: T5, Adenosine receptor A1 (Homo sapiens, UniProt P30542); test: (§5) Displacement of [3H]CHA from human adenosine A1 receptor expressed in CHO cells; format: cell-based
T5 sequence (P30542 whole entry): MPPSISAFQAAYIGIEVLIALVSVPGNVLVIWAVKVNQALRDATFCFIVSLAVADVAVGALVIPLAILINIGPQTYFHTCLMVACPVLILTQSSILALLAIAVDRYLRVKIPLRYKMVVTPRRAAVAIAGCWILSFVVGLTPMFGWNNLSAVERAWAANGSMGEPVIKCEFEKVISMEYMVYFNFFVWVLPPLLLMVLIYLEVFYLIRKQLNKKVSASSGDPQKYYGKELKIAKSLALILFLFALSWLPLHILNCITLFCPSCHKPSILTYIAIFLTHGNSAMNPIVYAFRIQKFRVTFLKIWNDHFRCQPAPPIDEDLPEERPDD
Summary of the method: (§6)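 Membranes from hA1 CHO cells, 50 µg protein/assay, pretreated with adenosine deaminase. Incubated with 1 nM [³H]CHA in 50 mM Tris-HCl pH 7.4 at 6–8 concentrations, 150 min at 25 °C. Nonspecific binding defined with 10 µM CHA. GF/B filtration and scintillation counting. Ki obtained by Cheng–Prusoff. Mean ± SEM of 3–4 experiments in duplicate.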

[3] = molecular target: T6, Adenosine receptor A1 (Homo sapiens) (UniProt P30542); test: as §5; format: cell-based; summary of the method: as §6
T6 sequence (whole entry): T5 sequence (P30542 whole entry)

Adenosine receptor A2a = Adenosine receptor A2a (Homo sapiens, UniProt P29274); test: Displacement of [3H]CGS-21680 from human adenosine A2A receptor expressed in CHO cells; format: cell-based; parameters: concentration or dose not given beside the values
Sequence of Adenosine receptor A2a (P29274 whole entry): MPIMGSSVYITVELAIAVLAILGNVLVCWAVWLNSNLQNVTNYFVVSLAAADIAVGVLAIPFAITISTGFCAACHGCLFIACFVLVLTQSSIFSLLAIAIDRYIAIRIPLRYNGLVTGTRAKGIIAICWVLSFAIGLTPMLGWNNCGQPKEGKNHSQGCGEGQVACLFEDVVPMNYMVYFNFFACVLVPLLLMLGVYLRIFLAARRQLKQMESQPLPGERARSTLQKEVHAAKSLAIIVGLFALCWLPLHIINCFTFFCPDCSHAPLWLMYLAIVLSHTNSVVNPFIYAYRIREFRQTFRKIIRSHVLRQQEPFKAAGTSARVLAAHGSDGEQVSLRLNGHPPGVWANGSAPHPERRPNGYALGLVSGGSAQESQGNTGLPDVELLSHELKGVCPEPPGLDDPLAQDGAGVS

Row | Ki (Adenosine receptor A3) [µM] | Activity [1] [%] | Activity [2] [%] | EC50 (Adenosine receptor A2b) [µM] | Ki (Adenosine receptor A1) [µM] | Activity [3] [%] | Activity (Adenosine receptor A2a) [%] | Ki (Adenosine receptor A2a) [µM] | Activity ([2]; filed as agonist) | SMILES
1 | > 5 | 8 | 10 | > 5 | > 5 | 35 | 18 | > 5 | – | CCNC(=O)[C@H]1O[C@@H](n2cnc3c(NNC(=O)c4ccccc4)ncnc32)[C@H](O)[C@@H]1O
2 | > 5 | 9 | – | – | 1.6 | – | – | 3.8 | – | CCNC(=O)[C@H]1O[C@@H](n2cnc3c(NNC(=O)c4sccc4C)nc(Cl)nc32)[C@H](O)[C@@H]1O
3 | > 5 | 11 | 14 | > 5 | > 5 | 7 | 12 | > 5 | – | CCNC(=O)[C@H]1O[C@@H](n2cnc3c(NNC(=O)c4nc([N+](=O)[O-])cn4C)ncnc32)[C@H](O)[C@@H]1O
4 | > 5 | 17 | 9 | > 5 | > 5 | 11 | 7 | > 5 | – | CCNC(=O)[C@H]1O[C@@H](n2cnc3c(NNC(=O)c4cccnc4)ncnc32)[C@H](O)[C@@H]1O
5 | > 5 | 19 | – | – | 1.1 | – | – | 2.1 | – | CCNC(=O)[C@H]1O[C@@H](n2cnc3c(NNC(=O)c4ccc(C)s4)ncnc32)[C@H](O)[C@@H]1O
6 | > 5 | 15 | – | – | – | – | – | 1.6 | – | CCNC(=O)[C@H]1O[C@@H](n2cnc3c(NNC(=O)c4ccc(C)o4)ncnc32)[C@H](O)[C@@H]1O
7 | > 5 | 20 | 6 | > 5 | > 5 | 5 | 8 | > 5 | – | CCNC(=O)[C@H]1O[C@@H](n2cnc3c(NNC(=O)c4ccc(Cl)cc4)ncnc32)[C@H](O)[C@@H]1O
8 | > 5 | 13 | – | 0.369 | 0.78 | – | – | 1.2 | – | CCNC(=O)[C@H]1O[C@@H](n2cnc3c(NNC(=O)c4ccc(Br)o4)ncnc32)[C@H](O)[C@@H]1O
9 | > 5 | 26 | – | – | 3.5 | – | – | 4.95 | – | CCNC(=O)[C@H]1O[C@@H](n2cnc3c(NNC(=O)c4ccco4)nc(Cl)nc32)[C@H](O)[C@@H]1O
10 | > 5 | 23 | – | – | 1.05 | – | – | 1.55 | Agonist | CCNC(=O)[C@H]1O[C@@H](n2cnc3c(NNC(=O)c4ccco4)ncnc32)[C@H](O)[C@@H]1O

Further lines, the molecule ahead of its results:

Row | SMILES | Ki (Adenosine receptor A3) [µM] | Activity [1] [%] | Activity [2] [%] | EC50 (Adenosine receptor A2b) [µM] | Ki (Adenosine receptor A1) [µM] | Activity [3] [%] | Activity (Adenosine receptor A2a) [%] | Ki (Adenosine receptor A2a) [µM] | Activity ([2]; filed as agonist)
11 | CCNC(=O)[C@H]1O[C@@H](n2cnc3c(NNC(=O)c4ccccc4)nc(Cl)nc32)[C@H](O)[C@@H]1O | > 5 | 45 | 5 | > 5 | > 5 | 37 | 40 | > 5 | –
12 | CCNC(=O)[C@H]1O[C@@H](n2cnc3c(NNC(=O)c4ccsc4)nc(Cl)nc32)[C@H](O)[C@@H]1O | > 5 | 18 | – | – | – | – | – | 3.3 | –
13 | CCNC(=O)[C@H]1O[C@@H](n2cnc3c(NNC(=O)c4cc(C)on4)nc(Cl)nc32)[C@H](O)[C@@H]1O | > 5 | 16 | 21 | > 5 | > 5 | 7 | 3 | > 5 | –
14 | CCNC(=O)[C@H]1O[C@@H](n2cnc3c(NNC(=O)Cc4cccs4)nc(Cl)nc32)[C@H](O)[C@@H]1O | 0.025 | – | – | – | – | – | – | – | –
15 | CCNC(=O)[C@H]1O[C@@H](n2cnc3c(NNC(=O)c4cccs4)nc(Cl)nc32)[C@H](O)[C@@H]1O | > 5 | 12 | – | – | – | – | – | 1.7 | –
16 | CCNC(=O)[C@H]1O[C@@H](n2cnc3c(NNC(=O)c4ccc[nH]4)nc(Cl)nc32)[C@H](O)[C@@H]1O | > 5 | 11 | – | – | – | – | – | 3.2 | –
17 | CCNC(=O)[C@H]1O[C@@H](n2cnc3c(NNC(=O)c4ccc(C)s4)nc(Cl)nc32)[C@H](O)[C@@H]1O | > 5 | 17 | – | – | 2.6 | – | – | 4.1 | –
18 | CCNC(=O)[C@H]1O[C@@H](n2cnc3c(NNC(=O)c4cc(-c5ccccc5)on4)nc(Cl)nc32)[C@H](O)[C@@H]1O | > 5 | 15 | 24 | > 5 | > 5 | 5 | 2 | > 5 | –
